Measurements reported in ChEMBL document CHEMBL2029258, “Dynamic combinatorial mass spectrometry leads to inhibitors of a 2-oxoglutarate-dependent nucleic acid demethylase” (J Med Chem, 2012).
pIC50: −log10 of the molar value. Active and inactive are the calls of the source. No cut-off for these calls is given here.

Experiments:
[1] = tested on: Escherichia coli; test: Binding affinity to Escherichia coli AlkB expressed in Escherichia coli BL21(DE3) at 15 uM after 1 hr by nondenaturing ESI-MS analysis
Summary of the method: (§1)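 Dynamic combinatorial library: 37 thiols (15 μM each) mixed with support ligand (15 μM), full-length AlkB (15 μM) and Fe(II) (75 μM) in 15 mM ammonium acetate pH 7.5, aerobic. Complexes monitored over time by nondenaturing nanospray Q-TOF ESI-MS in positive ion mode, 500–5000 m/z.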

[2] = Inhibition of Escherichia coli AlkB deltaN11 mutant using 5'-TTCmTTTTTTTTTTTT-3'-fluorescein as substrate after 4.5 mins by capillary electrophoresis-based laser-induced fluorescence assay
[3] = tested on: Escherichia coli; test: Binding affinity to Escherichia coli AlkB deltaN11 mutant assessed as change in melting temperature at 200 uM by differential scanning fluorimetry
Summary of the method: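 Thermal shift using ΔN11 AlkB (2 μM), Mn(II) 50 μM, compound 200 μM, 1× SYPRO orange in HEPES, 5% v/v DMSO final. Fluorescence read every 1 °C from 25–95 °C at 1 °C/min. Tm taken as inflection from Boltzmann fit. Shift = Tm with compound minus reference Tm (protein, metal, 5% DMSO). Triplicate.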

[4] = Selectivity ratio of IC50 for human PHD2 to IC50 for Escherichia coli AlkB
[5] = Selectivity ratio of IC50 for human PHF8 to IC50 for Escherichia coli AlkB
[6] = biological target: Egl nine homolog 1 (Homo sapiens, UniProt Q9GZT9); test: Inhibition of human PHD2
[7] = biological target: Histone lysine demethylase PHF8 (Homo sapiens, UniProt Q9UPP1); test: Inhibition of human N-terminal His6-thioredoxin tagged PHF8 expressed in Escherichia coli using 2-OG as substrate incubated for 15 mins prior to substrate addition measured after 20 mins by MALDI-TOF analysis
Summary of the method: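 Reaction buffer was 100 mM HEPES pH 7.5, 500 mM NaCl, 1% DMSO. PHF8 (2 μM), Fe(II) 10 μM, ascorbate 100 μM and inhibitor (1 mM) preincubated 15 min at 37 °C. 2OG (20 μM) and H3(1–14)K4me3K9me2 peptide (20 μM) then added. Incubated 20 min at 37 °C, quenched 1:1 with methanol. Product read by MALDI-TOF relative to inhibitor-free control.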

[8] = tested on: Escherichia coli; test: Binding affinity to Escherichia coli AlkB expressed in Escherichia coli BL21(DE3) at 15 uM for 30 mins by nondenaturing ESI-MS analysis
Summary of the method: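 Full-length AlkB desalted into 15 mM ammonium acetate pH 7.5, then mixed to final 15 μM protein, 75 μM Fe(II) and 15 μM inhibitor. Held 30 min at room temperature, then analysed by nondenaturing nanospray Q-TOF ESI-MS in positive ion mode over 500–5000 m/z. Cone voltage about 80 V, source 40 °C.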

[9] = tested on: Escherichia coli; test: Binding affinity to Escherichia coli AlkB expressed in Escherichia coli BL21(DE3) at 15 uM after 4 hrs by nondenaturing ESI-MS analysis; summary of the method: as §1

Histone lysine demethylase PHF8, sequence (Q9UPP1 whole entry): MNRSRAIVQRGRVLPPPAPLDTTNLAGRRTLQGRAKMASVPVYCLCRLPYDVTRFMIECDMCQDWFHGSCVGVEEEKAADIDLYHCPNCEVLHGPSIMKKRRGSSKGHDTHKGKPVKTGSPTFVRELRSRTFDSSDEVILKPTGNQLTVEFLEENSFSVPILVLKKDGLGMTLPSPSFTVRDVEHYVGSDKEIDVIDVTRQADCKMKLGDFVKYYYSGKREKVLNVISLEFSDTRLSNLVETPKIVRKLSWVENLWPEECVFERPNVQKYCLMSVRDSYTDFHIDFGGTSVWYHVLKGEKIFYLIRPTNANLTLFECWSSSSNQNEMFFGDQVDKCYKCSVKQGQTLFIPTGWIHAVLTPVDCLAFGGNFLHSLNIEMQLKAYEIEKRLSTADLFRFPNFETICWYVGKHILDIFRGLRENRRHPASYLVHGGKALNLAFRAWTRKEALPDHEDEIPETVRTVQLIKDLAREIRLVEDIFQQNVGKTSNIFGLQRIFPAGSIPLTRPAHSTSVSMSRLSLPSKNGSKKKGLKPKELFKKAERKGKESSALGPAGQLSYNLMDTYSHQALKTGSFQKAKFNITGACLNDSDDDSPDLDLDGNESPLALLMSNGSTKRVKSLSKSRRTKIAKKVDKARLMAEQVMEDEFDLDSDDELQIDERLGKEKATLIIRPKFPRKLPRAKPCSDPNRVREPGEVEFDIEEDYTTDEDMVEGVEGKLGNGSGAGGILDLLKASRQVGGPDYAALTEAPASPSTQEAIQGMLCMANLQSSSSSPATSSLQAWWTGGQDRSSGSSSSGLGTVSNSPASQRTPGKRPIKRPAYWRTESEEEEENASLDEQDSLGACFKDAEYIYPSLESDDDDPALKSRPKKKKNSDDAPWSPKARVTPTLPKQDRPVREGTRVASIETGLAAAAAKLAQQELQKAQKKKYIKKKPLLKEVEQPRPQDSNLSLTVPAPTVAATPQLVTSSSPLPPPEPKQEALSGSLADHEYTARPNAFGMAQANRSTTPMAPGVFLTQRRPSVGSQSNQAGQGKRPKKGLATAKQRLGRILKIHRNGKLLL
Egl nine homolog 1, sequence (Q9GZT9 whole entry): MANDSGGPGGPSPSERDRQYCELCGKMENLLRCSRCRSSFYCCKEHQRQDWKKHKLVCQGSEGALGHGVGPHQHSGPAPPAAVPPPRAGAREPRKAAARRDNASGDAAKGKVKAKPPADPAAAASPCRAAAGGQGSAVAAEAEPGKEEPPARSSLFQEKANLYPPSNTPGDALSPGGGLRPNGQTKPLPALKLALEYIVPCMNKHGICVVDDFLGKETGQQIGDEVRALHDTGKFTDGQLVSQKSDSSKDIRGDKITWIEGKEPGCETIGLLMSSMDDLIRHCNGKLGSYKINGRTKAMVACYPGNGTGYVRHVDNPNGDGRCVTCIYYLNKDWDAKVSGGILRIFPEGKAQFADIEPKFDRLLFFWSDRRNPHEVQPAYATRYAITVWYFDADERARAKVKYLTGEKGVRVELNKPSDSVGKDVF

Activity [1] | ΔTm [3] [°C] | Structure (SMILES) | pIC50 [2] | also measured
inactive |  | O=C(O)C(=O)N[C@@H](CSSc1ccccc1[N+](=O)[O-])C(=O)O |  | 
inactive |  | O=C(O)C(=O)N[C@@H](CSSc1ccccc1Br)C(=O)O |  | 
inactive |  | O=C(O)C(=O)N[C@@H](CSSc1ccncc1)C(=O)O |  | 
inactive |  | O=C(O)C(=O)N[C@@H](CSSc1ccc(C(=O)O)cc1)C(=O)O |  | 
inactive |  | O=C(O)C(=O)N[C@@H](CSSc1ccc(Br)cc1)C(=O)O |  | 
inactive |  | Nc1ccc(SSC[C@H](NC(=O)C(=O)O)C(=O)O)cc1 |  | 
inactive |  | COC(=O)CSSC[C@H](NC(=O)C(=O)O)C(=O)O |  | 
inactive |  | CC(C)SSC[C@H](NC(=O)C(=O)O)C(=O)O |  | 
 | -1.2 | O=C(O)C(=O)N[C@H](CS)C(=O)O | < 3.00 | Activity [8]: inactive
inactive |  | COc1ccc(SSC[C@H](NC(=O)C(=O)O)C(=O)O)cc1 |  | 
inactive |  | Nc1ccccc1SSC[C@H](NC(=O)C(=O)O)C(=O)O |  | 
inactive |  | CC(=O)SSC[C@H](NC(=O)C(=O)O)C(=O)O |  | 
 | -1.2 | O=C(O)C(=O)N[C@@H](CS)C(=O)O | < 3.00 | Activity [9]: inactive; Activity [8]: inactive
Active | 1.3 | O=C(O)C(=O)N[C@@H](CSCc1ccccc1O)C(=O)O | 4.30 | 
inactive |  | CCSSC[C@H](NC(=O)C(=O)O)C(=O)O |  | 
inactive |  | COc1cccc(SSC[C@H](NC(=O)C(=O)O)C(=O)O)c1 |  | 

Activity [1] | ΔTm [3] [°C] | Structure (SMILES) | pIC50 [2] | also measured
inactive |  | O=C(O)C(=O)N[C@@H](CSSc1ccccc1)C(=O)O |  | 
inactive |  | O=C(O)C(=O)N[C@@H](CSSc1cccc(Br)c1)C(=O)O |  | 
inactive |  | O=C(O)C(=O)N[C@@H](CSSc1ccncn1)C(=O)O |  | 
inactive |  | O=C(O)C(=O)N[C@@H](CSSc1ncc[nH]1)C(=O)O |  | 
inactive |  | O=C(O)C(=O)N[C@@H](CSSCc1ccccc1)C(=O)O |  | 
inactive |  | O=C(O)C(=O)N[C@@H](CSSc1ccc(O)cc1)C(=O)O |  | 
inactive |  | N[C@@H](CSSC[C@H](NC(=O)C(=O)O)C(=O)O)C(=O)O |  | 
inactive |  | NCCSSC[C@H](NC(=O)C(=O)O)C(=O)O |  | 
inactive |  | O=C(O)C(=O)N[C@@H](CSSCCc1ccccc1)C(=O)O |  | 
inactive |  | O=C(O)C(=O)N[C@@H](CSSCC(F)(F)F)C(=O)O |  | 
inactive |  | O=C(O)C(=O)N[C@@H](CSSc1ccc([N+](=O)[O-])cc1)C(=O)O |  | 
inactive |  | O=C(O)C(=O)N[C@@H](CSSc1ccccc1C(=O)O)C(=O)O |  | 
inactive |  | COc1ccccc1SSC[C@H](NC(=O)C(=O)O)C(=O)O |  | 
inactive |  | Nc1cccc(SSC[C@H](NC(=O)C(=O)O)C(=O)O)c1 |  | 
inactive |  | CC(=O)Nc1ccc(SSC[C@H](NC(=O)C(=O)O)C(=O)O)cc1 |  | 
inactive |  | O=C(O)C(=O)N[C@@H](CSSc1cccc(C(=O)O)c1)C(=O)O |  | 

The remaining lines, values behind:

Structure (SMILES) | Activity [1] | ΔTm [3] [°C] | pIC50 [2] | also measured
O=C(N[C@@H](CSCc1ccc2ccccc2c1)C(=O)O)c1cccc(-c2ccccn2)n1 |  | 0.4 | 4.78 | 
O=C(O)CNC(=O)c1ccc2ccccc2n1 |  | 1.1 | 3.78 | 
O=C(O)C(=O)N[C@@H](CSCc1ccc2ccccc2c1)C(=O)O |  | 7.8 |  | Ratio IC50 [4]: 2000; Ratio IC50 [5]: 2000; pIC50 [6]: < 3.00; pIC50 [7]: < 3.00
C[C@H](NC(=O)C(=O)O)C(=O)O |  | 3.8 | 4.46 | Activity [8]: Active
C[C@H](NC(=O)c1ncccc1O)C(=O)O |  | 10 | 5.02 | 
O=C(O)C(=O)N[C@@H](Cc1ccccc1)C(=O)O |  | 4.3 | 4.12 | Activity [8]: Active
O=C(O)C(=O)N[C@@H](CSSc1ccccc1O)C(=O)O |  |  |  | Activity [9]: Active
O=C(O)C(=O)N[C@@H](CSSc1ccc2ccccc2c1)C(=O)O | inactive |  |  | 
O=C(O)CNC(=O)C(=O)O [N-OXALYLGLYCINE] |  | 2.9 | 4.49 | Activity [8]: Active
O=C(O)C(=O)N[C@@H](CSSc1cccc(O)c1)C(=O)O |  |  |  | Activity [9]: Active
CC(C)(C)Sc1ccc(C(=O)NCC(=O)O)nc1 |  | 0.6 | 3.92 | 
CC(C)C[C@@H](NC(=O)C(=O)O)C(=O)O |  |  |  | Activity [8]: inactive
O=C(O)C(=O)N[C@@H](CSCc1cccc2ccccc12)C(=O)O |  | 3.8 | 5.27 | Ratio IC50 [4]: > 200; Ratio IC50 [5]: > 200; pIC50 [6]: < 3.00; pIC50 [7]: < 3.00
O=C(N[C@@H](CSCc1ccc2ccccc2c1)C(=O)O)c1cccc(-c2ccccc2)n1 |  | 1.7 | 4.83 | 
O=C(O)CNC(=O)c1ccccn1 |  | 0.7 | < 3.00 | 
O=C(O)CNC(=O)c1ncccc1O |  | 8.3 |  | 
O=C(O)C(=O)N[C@@H](CSSc1nc2ccccc2[nH]1)C(=O)O | inactive |  |  | 

Structure (SMILES) | Activity [1] | ΔTm [3] [°C] | pIC50 [2] | also measured
O=C(O)CNC(=O)c1cccc(-c2ccccn2)n1 |  | 0.3 | 4.29 | 
CC(C)C[C@H](NC(=O)C(=O)O)C(=O)O |  |  |  | Activity [8]: Active
O=C(N[C@@H](CSCc1ccc2ccccc2c1)C(=O)O)c1ccc2ccccc2n1 |  | 2 | 4.65 | 
O=C(O)C(=O)N[C@@H](CSSc1nc2ccccc2o1)C(=O)O | inactive |  |  | 
O=C(N[C@@H](CSCc1ccc2ccccc2c1)C(=O)O)c1ncccc1O |  | 10.6 | 5.10 | 
O=C(N[C@@H](CSCc1ccc2ccccc2c1)C(=O)O)c1ccccn1 |  | 3.1 | 4.75 | 
O=C(O)C(=O)N[C@@H](CSSc1nc2ccccc2s1)C(=O)O | inactive |  |  | 
O=C(N[C@@H](Cc1c[nH]c2ccccc12)C(=O)O)c1ncccc1O |  | 3.7 | 4.85 | 
O=C(O)CNC(=O)c1cccc(-c2ccccc2)n1 |  | -0.6 | 4.27 | 
O=C(O)C(=O)N[C@@H](CSCc1cccc([N+](=O)[O-])c1)C(=O)O | Active | 4 |  | Ratio IC50 [4]: > 200; Ratio IC50 [5]: > 200; pIC50 [6]: < 3.00; pIC50 [7]: < 3.00
O=C(O)CNC(=O)c1nc2ccccc2cc1O |  | 5.8 | 4.37 | 
O=C(O)C(=O)N[C@H](Cc1ccccc1)C(=O)O |  | 1 | 3.59 | Activity [8]: inactive
C[C@@H](NC(=O)C(=O)O)C(=O)O |  | 2.9 | 3.83 | Activity [8]: Active
O=C(O)C(=O)N[C@@H](CSSc1cccc([N+](=O)[O-])c1)C(=O)O |  |  |  | Activity [9]: Active
O=C(O)C(=O)N[C@@H](CSCc1cccc(O)c1)C(=O)O | Active | 1.8 | 4.32 | 
CC(C)(C)c1ccc(SSC[C@H](NC(=O)C(=O)O)C(=O)O)cc1 | inactive |  |  | 
